From ChEMBL document CHEMBL4251593, “Nontoxic combretafuranone analogues with high in vitro antibacterial activity” (Eur J Med Chem, 2018)
Values after ≈ are worked out from the molar mass of the structure shown.

How the values were obtained:
TERT-RPE1 [1] = assay: Cytotoxicity against human RPE1 cells assessed as reduction in cell viability after 48 hrs by ATPlite-based luminescent assay; conditions: RPE-1, 48 h
Procedure, shortened: (§1)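 Cells were grown […] with 10% FBS, glutamax, NEAA and pen/strep at 37 °C, 5% CO2. Media were DMEM for RPE-1, HepG2 and BJ (BJ plus 10 ng/ml bFGF), F-12K for PC3, and IMDM for K562/HL-60. Cells were seeded at 500 per well and dosed from DMSO at 12 concentrations, 40 µM to 1 nM, in triplicate. After 48 h, intracellular ATP was read by luminescence. ED50 was obtained by variable-slope nonlinear regression.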

BJ = assay: Cytotoxicity against human BJ cells assessed as reduction in cell viability after 48 hrs by ATPlite-based luminescent assay; procedure, shortened: as §1
K562 [2] = assay: Cytotoxicity against human K562 cells assessed as reduction in cell viability after 48 hrs by ATPlite-based luminescent assay; conditions: K562, 48 h; procedure, shortened: as §1
HL-60 [3] = assay: Cytotoxicity against human HL60 cells assessed as reduction in cell viability after 48 hrs by ATPlite-based luminescent assay; conditions: HL-60, 48 h; procedure, shortened: as §1
PC-3 [4] = assay: Cytotoxicity against human PC3 cells assessed as reduction in cell viability after 48 hrs by ATPlite-based luminescent assay; conditions: PC-3, 48 h; procedure, shortened: as §1
MCF7 = assay: Cytotoxicity against human MCF7 cells assessed as reduction in cell viability after 48 hrs by ATPlite-based luminescent assay; conditions: MCF7, 48 h
HepG2 [5] = assay: Cytotoxicity against human HepG2 cells assessed as reduction in cell viability after 48 hrs by ATPlite-based luminescent assay; conditions: HepG2, 48 h; procedure, shortened: as §1
TERT-RPE1 [6] = assay: Induction of apoptosis in human RPE1 cells assessed as caspase 3/7 activity after 24 hrs by caspase-glo luminescent assay; assay type: cell-based; conditions: RPE-1, 24 h
Procedure, shortened: (§2)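 Cells were seeded at 500 per well in their growth media and exposed to 12 concentrations from 40 µM to 1 nM, delivered from DMSO, in triplicate. After 24 h, caspase-3/7 activity was read by Caspase-Glo luminescence. Data were normalized and ED50 was fitted by variable-slope nonlinear regression.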

K562 [7] = assay: Induction of apoptosis in human K562 cells assessed as caspase 3/7 activity after 24 hrs by caspase-glo luminescent assay; assay type: cell-based; conditions: K562, 24 h; procedure, shortened: as §2
HL-60 [8] = assay: Induction of apoptosis in human HL60 cells assessed as caspase 3/7 activity after 24 hrs by caspase-glo luminescent assay; assay type: cell-based; conditions: HL-60, 24 h; procedure, shortened: as §2
PC-3 [9] = assay: Induction of apoptosis in human PC3 cells assessed as caspase 3/7 activity after 24 hrs by caspase-glo luminescent assay; assay type: cell-based; conditions: PC-3, 24 h; procedure, shortened: as §2
HepG2 [10] = assay: Induction of apoptosis in human HepG2 cells assessed as caspase 3/7 activity after 24 hrs by caspase-glo luminescent assay; assay type: cell-based; conditions: HepG2, 24 h; procedure, shortened: as §2
Staphylococcus aureus [11] = assay: Antibacterial activity against Staphylococcus aureus ATCC 6538 after 24 hrs by microdilution assay; assay type: functional; conditions: ATCC 6538, 24 h
Staphylococcus aureus [12] = assay: Antibacterial activity against methicillin-resistant Staphylococcus aureus HK5996/08 clinical isolate after 24 hrs by microdilution assay; assay type: functional; conditions: HK5996/08, 24 h
[13] = tested on: Staphylococcus epidermidis; assay: Antibacterial activity against Staphylococcus epidermidis HK6966/08 clinical isolate after 24 hrs by microdilution assay; assay type: functional; conditions: HK6966/08, 24 h
Enterococcus sp. [14] = assay: Antibacterial activity against Enterococcus sp. HK14365/08 clinical isolate after 24 hrs by microdilution assay; assay type: functional; conditions: HK14365/08, 24 h
Escherichia coli [15] = assay: Antibacterial activity against Escherichia coli ATCC 8739 after 24 hrs by microdilution assay; assay type: functional; conditions: ATCC 8739, 24 h
Procedure, shortened: (§3)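 Broth microdilution in Mueller-Hinton medium buffered to pH 7.4 (±0.2), with DMSO as diluent at no more than 2% final. Compounds were tested as 2-fold serial dilutions from 2000 to 0.488 µmol/l. The inoculum was 0.5 McFarland (1.5×10^8 cfu/ml). Plates were held at 37 °C and read visually at 24 and 48 h. MIC was taken as 95% growth inhibition versus control, determined twice in duplicate.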

Klebsiella pneumoniae [16] = assay: Antibacterial activity against Klebsiella pneumoniae HK11750/08 clinical isolate after 24 hrs by microdilution assay; assay type: functional; conditions: HK11750/08, 24 h
Klebsiella pneumoniae [17] = assay: Antibacterial activity against Klebsiella pneumoniae HK14368/08 clinical isolate after 24 hrs by microdilution assay; assay type: functional; conditions: HK14368/08, 24 h
Pseudomonas aeruginosa [18] = assay: Antibacterial activity against Pseudomonas aeruginosa ATCC 9027 after 24 hrs by microdilution assay; assay type: functional; conditions: ATCC 9027, 24 h; procedure, shortened: as §3
Staphylococcus aureus [19] = assay: Antibacterial activity against Staphylococcus aureus ATCC 6538 after 48 hrs by microdilution assay; assay type: functional; conditions: ATCC 6538, 48 h
Staphylococcus aureus [20] = assay: Antibacterial activity against methicillin-resistant Staphylococcus aureus HK5996/08 clinical isolate after 48 hrs by microdilution assay; assay type: functional; conditions: HK5996/08, 48 h
[21] = tested on: Staphylococcus epidermidis; assay: Antibacterial activity against Staphylococcus epidermidis HK6966/08 clinical isolate after 48 hrs by microdilution assay; assay type: functional; conditions: HK6966/08, 48 h
Enterococcus sp. [22] = assay: Antibacterial activity against Enterococcus sp. HK14365/08 clinical isolate after 48 hrs by microdilution assay; assay type: functional; conditions: HK14365/08, 48 h
Escherichia coli [23] = assay: Antibacterial activity against Escherichia coli ATCC 8739 after 48 hrs by microdilution assay; assay type: functional; conditions: ATCC 8739, 48 h; procedure, shortened: as §3
Klebsiella pneumoniae [24] = assay: Antibacterial activity against Klebsiella pneumoniae HK11750/08 clinical isolate after 48 hrs by microdilution assay; assay type: functional; conditions: HK11750/08, 48 h
Klebsiella pneumoniae [25] = assay: Antibacterial activity against Klebsiella pneumoniae HK14368/08 clinical isolate after 48 hrs by microdilution assay; assay type: functional; conditions: HK14368/08, 48 h
Pseudomonas aeruginosa [26] = assay: Antibacterial activity against Pseudomonas aeruginosa ATCC 9027 after 48 hrs by microdilution assay; assay type: functional; conditions: ATCC 9027, 48 h; procedure, shortened: as §3

COc1ccc(C2=C(c3ccc(OC)c(OC)c3)COC2=O)cc1
IC50 (TERT-RPE1 [1]): > 40 µM
IC50 (BJ): > 40 µM
IC50 (K562 [2]): > 40 µM
IC50 (HL-60 [3]): > 40 µM
IC50 (PC-3 [4]): 15.9 µM
IC50 (MCF7): > 40 µM
IC50 (HepG2 [5]): > 40 µM
IC50 (TERT-RPE1 [6]): > 40 µM
IC50 (K562 [7]): > 40 µM
IC50 (HL-60 [8]): > 40 µM
IC50 (PC-3 [9]): > 40 µM
IC50 (HepG2 [10]): > 40 µM
MIC95 (Staphylococcus aureus [11]): > 125 µM
MIC95 (Staphylococcus aureus [12]): > 125 µM
MIC95 [13]: > 125 µM
MIC95 (Enterococcus sp. [14]): > 125 µM
MIC95 (Escherichia coli [15]): > 125 µM
MIC95 (Klebsiella pneumoniae [16]): > 125 µM
MIC95 (Klebsiella pneumoniae [17]): > 125 µM
MIC95 (Pseudomonas aeruginosa [18]): > 125 µM
MIC95 (Staphylococcus aureus [19]): > 125 µM
MIC95 (Staphylococcus aureus [20]): > 125 µM
MIC95 [21]: > 125 µM
MIC95 (Enterococcus sp. [22]): > 125 µM
MIC95 (Escherichia coli [23]): > 125 µM
MIC95 (Klebsiella pneumoniae [24]): > 125 µM
MIC95 (Klebsiella pneumoniae [25]): > 125 µM
MIC95 (Pseudomonas aeruginosa [26]): > 125 µM

COc1ccc(C2=C(c3ccc4c(c3)OCO4)COC2=O)cc1
IC50 (TERT-RPE1 [1]): > 40 µM
IC50 (BJ): > 40 µM
IC50 (K562 [2]): 15.7 µM
IC50 (HL-60 [3]): 15.5 µM
IC50 (PC-3 [4]): > 40 µM
IC50 (MCF7): > 40 µM
IC50 (HepG2 [5]): > 40 µM
IC50 (TERT-RPE1 [6]): > 40 µM
IC50 (K562 [7]): > 40 µM
IC50 (HL-60 [8]): > 40 µM
IC50 (PC-3 [9]): > 40 µM
IC50 (HepG2 [10]): > 40 µM
MIC95 (Staphylococcus aureus [11]): 7.81 µM (≈ 2.42 µg/mL)
MIC95 (Staphylococcus aureus [12]): > 500 µM
MIC95 [13]: 125 µM (≈ 38.8 µg/mL)
MIC95 (Enterococcus sp. [14]): > 500 µM
MIC95 (Escherichia coli [15]): > 500 µM
MIC95 (Klebsiella pneumoniae [16]): > 500 µM
MIC95 (Klebsiella pneumoniae [17]): > 500 µM
MIC95 (Pseudomonas aeruginosa [18]): > 500 µM
MIC95 (Staphylococcus aureus [19]): 15.6 µM (≈ 4.85 µg/mL)
MIC95 (Staphylococcus aureus [20]): > 500 µM
MIC95 [21]: 500 µM (≈ 155 µg/mL)
MIC95 (Enterococcus sp. [22]): > 500 µM
MIC95 (Escherichia coli [23]): > 500 µM
MIC95 (Klebsiella pneumoniae [24]): > 500 µM
MIC95 (Klebsiella pneumoniae [25]): > 500 µM
MIC95 (Pseudomonas aeruginosa [26]): > 500 µM

O=C1OCC(c2ccc(C(F)(F)F)cc2)=C1c1ccc(Br)cc1
IC50 (TERT-RPE1 [1]): 16.4 µM
IC50 (BJ): > 40 µM
IC50 (K562 [2]): > 40 µM
IC50 (HL-60 [3]): > 40 µM
IC50 (PC-3 [4]): > 40 µM
IC50 (MCF7): 6.37 µM
IC50 (HepG2 [5]): 11.4 µM
IC50 (TERT-RPE1 [6]): > 40 µM
IC50 (K562 [7]): > 40 µM
IC50 (HL-60 [8]): > 40 µM
IC50 (PC-3 [9]): > 40 µM
IC50 (HepG2 [10]): > 40 µM
MIC95 (Staphylococcus aureus [11]): 62.5 µM (≈ 23.9 µg/mL)
MIC95 (Staphylococcus aureus [12]): 62.5 µM (≈ 23.9 µg/mL)
MIC95 [13]: 125 µM (≈ 47.9 µg/mL)
MIC95 (Enterococcus sp. [14]): > 500 µM
MIC95 (Escherichia coli [15]): > 500 µM
MIC95 (Klebsiella pneumoniae [16]): > 500 µM
MIC95 (Klebsiella pneumoniae [17]): > 500 µM
MIC95 (Pseudomonas aeruginosa [18]): > 500 µM
MIC95 (Staphylococcus aureus [19]): 62.5 µM (≈ 23.9 µg/mL)
MIC95 (Staphylococcus aureus [20]): 62.5 µM (≈ 23.9 µg/mL)
MIC95 [21]: 125 µM (≈ 47.9 µg/mL)
MIC95 (Enterococcus sp. [22]): > 500 µM
MIC95 (Escherichia coli [23]): > 500 µM
MIC95 (Klebsiella pneumoniae [24]): > 500 µM
MIC95 (Klebsiella pneumoniae [25]): > 500 µM
MIC95 (Pseudomonas aeruginosa [26]): > 500 µM
